Calls of active or inactive are those of the source. No cut-off for these calls is given here.
How the values were obtained:
[1] = target: Transcription intermediary factor 1-alpha (Homo sapiens) (UniProt O15164); test: Binding affinity to human N-terminal His-tagged TRIM24 assessed as change in melting temperature at 10 uM by SYPRO orange dye-based fluorescence assay
Method in brief: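 Thermal shift with His-tagged human bromodomain at 2 μM final in 10 mM HEPES pH 7.5, 500 mM NaCl. Compound at 10 μM final with 0.1% DMSO; SYPRO Orange at 1:1000. Equilibrated 3 min at 25 °C, then heated from 25 to 95 °C at 1 °C/min. Melting temperature shift taken from fluorescence; at least duplicate.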

[2] = tested on: Tyrosine-protein kinase ABL1 (Homo sapiens), P00519 [Y253F]; test: Inhibition of recombinant human ABL Y253F mutant (27 to end residues) at 10 uM using EAIYAAPFAKKK as substrate measured after 40 mins in presence of [gamma33P]ATP by scintillation counting method
[3] = target: 5'-AMP-activated protein kinase catalytic subunit alpha-1 (Homo sapiens) (UniProt Q13131); test: Inhibition of recombinant full-length human AMPKalpha1 at 10 uM using AMARAASAAALARRR as substrate measured after 40 mins in presence of [gamma33P]ATP by scintillation counting method
[4] = target: Cyclin-dependent kinase-like 2 (Homo sapiens) (UniProt Q92772); test: Inhibition of human CDKL2 at 10 uM by radiometric method
Method in brief: (§1)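 Kinase panel of 422 kinases screened by Eurofins KinaseProfiler at a single test-compound concentration of 10 µM.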

[5] = target: Calcium/calmodulin-dependent protein kinase type 1 (Homo sapiens) (UniProt Q14012); test: Inhibition of recombinant human CaMK1 (2 to end residues) at 10 uM using calmodulin as substrate measured after 40 mins in presence of [gamma33P]ATP by scintillation counting method
[6] = target: CDK7/Cyclin H/MNAT1 (Homo sapiens) (UniProt P51946+P50613+P51948); test: Inhibition of recombinant full length human CDK7/cyclin H/MAT1 at 10 uM using peptide substrate measured after 40 mins in presence of [gamma33P]ATP by scintillation counting method; assay type: protein-complex assay
[7] = target: Cyclin-dependent kinase 13/Cyclin-K (Homo sapiens) (UniProt Q14004+O75909); test: Inhibition of recombinant full length human CDK13/cyclinK at 10 uM using RSRSRSRSRSRSRSR as substrate measured after 120 mins in presence of [gamma33P]ATP by scintillation counting method; assay type: protein-complex assay
[8] = target: Serine/threonine-protein kinase Chk1 (Homo sapiens) (UniProt O14757); test: Inhibition of recombinant full length human CHK1 at 10 uM using KKKVSRSGLYRSPSMPENLNRPR as substrate measured after 40 mins in presence of [gamma33P]ATP by scintillation counting method
[9] = target: Ephrin type-A receptor 8 (Homo sapiens) (UniProt P29322); test: Inhibition of recombinant human EphA8 (615 to 911 residues) at 10 uM using KTFCGTPEYLAPEVRREPRILSEEEQEMFRDFDYIADWC as substrate measured after 40 mins in presence of [gamma33P]ATP by scintillation counting method
[10] = target: Eukaryotic translation initiation factor 2-alpha kinase 1 (Homo sapiens) (UniProt Q9BQI3); test: Inhibition of recombinant human HRI (140 to end residues) at 10 uM using RSRSRSRSRSRSRSR as substrate measured after 120 mins in presence of [gamma33P]ATP by scintillation counting method
[11] = target: Vascular endothelial growth factor receptor 2 (Homo sapiens) (UniProt P35968); test: Inhibition of recombinant human KDR (790 to end residues) at 10 uM using myelin basic protein substrate measured after 40 mins in presence of [gamma33P]ATP by scintillation counting method
[12] = target: Mitogen-activated protein kinase kinase kinase kinase 5 (Homo sapiens) (UniProt Q9Y4K4); test: Inhibition of recombinant full-length human MAP4K5 at 10 uM using myelin basic protein as substrate measured after 40 mins in presence of [gamma33P]ATP by scintillation counting method
[13] = tested on: Serine/threonine-protein kinase N1 (Homo sapiens), Q16512 [V901I]; test: Inhibition of human PRK1 V901I mutant (498 to end residues) using KKLNRTLSFAEPG as substrate measured after 40 mins in presence of [gamma33P]ATP by scintillation counting method; method in brief: as §1
[14] = target: Serine/threonine-protein kinase SBK1 (Homo sapiens) (UniProt Q52WX2); test: Inhibition of recombinant full-length human SBK1 at 10 uM using KKLRRTLSVA as substrate measured after 120 mins in presence of [gamma33P]ATP by scintillation counting method
[15] = target: Serine/threonine-protein kinase 16 (Homo sapiens) (UniProt O75716); test: Inhibition of human STK16 at 10 uM by radiometric method; method in brief: as §1
[16] = tested on: TGF-beta receptor type-1 (Homo sapiens), P36897 [T204D]; test: Inhibition of human TGFBR1 T204D mutant (200 to end residues) using casein as substrate measured after 40 mins in presence of [gamma33P]ATP by scintillation counting method
[17] = target: Serine/threonine-protein kinase ULK3 (Homo sapiens) (UniProt Q6PHR2); test: Inhibition of recombinant full-length human ULK3 at 10 uM using casein as substrate measured after 40 mins in presence of [gamma33P]ATP by scintillation counting method
Chain of Serine/threonine-protein kinase ULK3 (Homo sapiens) (Q6PHR2 whole entry): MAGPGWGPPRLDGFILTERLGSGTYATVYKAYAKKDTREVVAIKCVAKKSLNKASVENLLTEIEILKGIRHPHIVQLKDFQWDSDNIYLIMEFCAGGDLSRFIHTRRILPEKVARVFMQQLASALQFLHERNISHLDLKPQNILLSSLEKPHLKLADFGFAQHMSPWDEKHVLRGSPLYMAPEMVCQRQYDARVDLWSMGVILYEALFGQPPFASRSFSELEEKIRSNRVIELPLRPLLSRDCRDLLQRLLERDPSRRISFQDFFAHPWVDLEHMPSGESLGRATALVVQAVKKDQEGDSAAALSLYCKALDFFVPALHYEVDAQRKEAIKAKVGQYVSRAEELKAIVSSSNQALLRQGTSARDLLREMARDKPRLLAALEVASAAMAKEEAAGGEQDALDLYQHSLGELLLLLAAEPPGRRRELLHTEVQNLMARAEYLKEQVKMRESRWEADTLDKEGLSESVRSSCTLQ

Chain of 5'-AMP-activated protein kinase catalytic subunit alpha-1 (Homo sapiens) (Q13131 whole entry, looked up): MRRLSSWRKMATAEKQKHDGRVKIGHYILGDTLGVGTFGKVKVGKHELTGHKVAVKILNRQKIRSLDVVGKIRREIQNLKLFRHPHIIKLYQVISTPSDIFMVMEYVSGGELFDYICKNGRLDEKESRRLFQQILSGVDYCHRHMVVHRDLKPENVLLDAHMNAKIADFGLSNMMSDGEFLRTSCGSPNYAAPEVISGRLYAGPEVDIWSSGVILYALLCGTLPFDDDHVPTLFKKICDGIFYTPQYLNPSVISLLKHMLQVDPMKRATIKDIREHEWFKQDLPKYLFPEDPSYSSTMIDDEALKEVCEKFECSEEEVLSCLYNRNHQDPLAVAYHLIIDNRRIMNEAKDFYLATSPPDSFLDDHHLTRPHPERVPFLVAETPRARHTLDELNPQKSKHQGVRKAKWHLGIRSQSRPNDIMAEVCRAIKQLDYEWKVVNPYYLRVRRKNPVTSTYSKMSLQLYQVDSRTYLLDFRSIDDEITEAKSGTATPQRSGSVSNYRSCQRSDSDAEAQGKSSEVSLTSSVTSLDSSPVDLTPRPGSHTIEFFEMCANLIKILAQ
Chain of Cyclin-dependent kinase 13/Cyclin-K (Homo sapiens) (O75909 whole entry, looked up): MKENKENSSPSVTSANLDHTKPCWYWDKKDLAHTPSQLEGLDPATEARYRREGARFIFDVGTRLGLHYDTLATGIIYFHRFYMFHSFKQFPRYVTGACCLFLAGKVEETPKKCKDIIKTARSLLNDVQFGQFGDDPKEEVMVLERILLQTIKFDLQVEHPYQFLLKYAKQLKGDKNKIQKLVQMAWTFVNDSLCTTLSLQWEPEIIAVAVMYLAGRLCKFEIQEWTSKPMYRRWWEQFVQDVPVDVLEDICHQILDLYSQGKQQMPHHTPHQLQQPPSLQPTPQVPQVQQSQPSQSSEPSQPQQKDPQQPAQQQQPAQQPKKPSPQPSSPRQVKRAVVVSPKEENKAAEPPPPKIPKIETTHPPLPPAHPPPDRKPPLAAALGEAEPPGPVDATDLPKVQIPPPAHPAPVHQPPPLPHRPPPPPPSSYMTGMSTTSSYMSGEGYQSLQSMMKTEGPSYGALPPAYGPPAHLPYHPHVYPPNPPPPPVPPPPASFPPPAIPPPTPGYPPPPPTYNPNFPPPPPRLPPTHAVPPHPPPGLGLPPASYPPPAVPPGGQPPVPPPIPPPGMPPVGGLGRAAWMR
Chain of Cyclin-dependent kinase 13/Cyclin-K (Homo sapiens) (Q14004 whole entry, looked up): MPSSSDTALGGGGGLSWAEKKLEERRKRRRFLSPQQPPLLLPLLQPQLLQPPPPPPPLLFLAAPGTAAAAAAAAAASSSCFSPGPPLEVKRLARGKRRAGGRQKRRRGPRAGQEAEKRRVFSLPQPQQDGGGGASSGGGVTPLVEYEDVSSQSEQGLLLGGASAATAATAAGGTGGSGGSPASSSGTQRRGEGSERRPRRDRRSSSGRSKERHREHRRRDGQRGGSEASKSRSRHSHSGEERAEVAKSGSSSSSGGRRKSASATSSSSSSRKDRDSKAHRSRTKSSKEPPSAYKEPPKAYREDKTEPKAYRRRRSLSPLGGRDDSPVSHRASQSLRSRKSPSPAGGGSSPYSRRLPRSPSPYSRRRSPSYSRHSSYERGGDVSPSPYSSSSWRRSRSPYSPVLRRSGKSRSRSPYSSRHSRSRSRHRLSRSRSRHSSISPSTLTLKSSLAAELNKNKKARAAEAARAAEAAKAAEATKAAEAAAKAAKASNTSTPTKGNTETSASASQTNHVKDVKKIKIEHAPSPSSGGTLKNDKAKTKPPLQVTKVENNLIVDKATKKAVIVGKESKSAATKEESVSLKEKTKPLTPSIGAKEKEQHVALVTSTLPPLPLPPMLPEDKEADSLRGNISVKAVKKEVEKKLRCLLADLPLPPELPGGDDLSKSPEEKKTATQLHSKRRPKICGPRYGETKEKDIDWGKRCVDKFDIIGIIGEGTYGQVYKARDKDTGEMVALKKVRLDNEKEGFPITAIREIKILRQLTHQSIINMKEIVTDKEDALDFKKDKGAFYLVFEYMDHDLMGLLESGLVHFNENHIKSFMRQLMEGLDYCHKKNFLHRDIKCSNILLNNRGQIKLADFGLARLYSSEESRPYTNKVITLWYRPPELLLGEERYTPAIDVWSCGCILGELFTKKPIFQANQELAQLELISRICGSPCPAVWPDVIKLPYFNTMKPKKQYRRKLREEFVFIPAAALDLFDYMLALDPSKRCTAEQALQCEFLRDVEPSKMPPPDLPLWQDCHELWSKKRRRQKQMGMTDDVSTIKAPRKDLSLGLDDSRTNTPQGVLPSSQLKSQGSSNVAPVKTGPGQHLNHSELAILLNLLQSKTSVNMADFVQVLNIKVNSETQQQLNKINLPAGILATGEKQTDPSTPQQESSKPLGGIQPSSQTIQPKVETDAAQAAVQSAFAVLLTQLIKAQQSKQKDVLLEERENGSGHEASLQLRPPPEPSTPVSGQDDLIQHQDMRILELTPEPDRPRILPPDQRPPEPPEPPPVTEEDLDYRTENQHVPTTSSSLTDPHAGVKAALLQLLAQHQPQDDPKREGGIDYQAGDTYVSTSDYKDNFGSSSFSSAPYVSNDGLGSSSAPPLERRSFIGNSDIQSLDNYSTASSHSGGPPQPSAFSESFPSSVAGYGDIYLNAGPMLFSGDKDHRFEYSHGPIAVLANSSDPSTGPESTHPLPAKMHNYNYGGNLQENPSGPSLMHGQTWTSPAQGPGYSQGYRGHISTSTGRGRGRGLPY
Chain of Serine/threonine-protein kinase SBK1 (Homo sapiens) (Q52WX2 whole entry): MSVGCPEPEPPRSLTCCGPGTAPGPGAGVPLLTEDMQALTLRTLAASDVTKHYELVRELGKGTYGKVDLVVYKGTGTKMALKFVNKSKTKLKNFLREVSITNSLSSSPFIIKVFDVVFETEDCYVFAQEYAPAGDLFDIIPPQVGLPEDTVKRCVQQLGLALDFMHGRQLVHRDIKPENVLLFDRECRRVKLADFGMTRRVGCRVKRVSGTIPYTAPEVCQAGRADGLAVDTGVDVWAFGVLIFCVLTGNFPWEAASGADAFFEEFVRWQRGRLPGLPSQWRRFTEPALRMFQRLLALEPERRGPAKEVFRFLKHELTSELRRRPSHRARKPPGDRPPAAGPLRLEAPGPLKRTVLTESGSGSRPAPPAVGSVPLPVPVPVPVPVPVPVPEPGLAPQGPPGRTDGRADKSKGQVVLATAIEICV
Chain of Cyclin-dependent kinase-like 2 (Homo sapiens) (Q92772 whole entry): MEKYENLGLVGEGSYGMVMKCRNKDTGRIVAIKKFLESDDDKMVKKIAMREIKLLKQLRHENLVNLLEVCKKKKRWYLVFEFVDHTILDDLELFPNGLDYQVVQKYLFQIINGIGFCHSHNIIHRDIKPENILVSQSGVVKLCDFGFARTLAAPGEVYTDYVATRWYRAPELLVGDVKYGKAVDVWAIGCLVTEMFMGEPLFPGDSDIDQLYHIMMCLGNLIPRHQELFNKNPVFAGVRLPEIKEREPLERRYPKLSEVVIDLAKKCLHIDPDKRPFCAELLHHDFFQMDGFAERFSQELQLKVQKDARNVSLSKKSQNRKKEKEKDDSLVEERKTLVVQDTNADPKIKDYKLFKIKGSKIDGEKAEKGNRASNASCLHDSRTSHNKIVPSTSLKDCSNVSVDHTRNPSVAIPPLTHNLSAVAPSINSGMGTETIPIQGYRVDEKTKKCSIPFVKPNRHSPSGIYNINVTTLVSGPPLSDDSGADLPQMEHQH
Chain of Serine/threonine-protein kinase N1 (Homo sapiens), Q16512 [V901I] (Q16512 whole entry V901I): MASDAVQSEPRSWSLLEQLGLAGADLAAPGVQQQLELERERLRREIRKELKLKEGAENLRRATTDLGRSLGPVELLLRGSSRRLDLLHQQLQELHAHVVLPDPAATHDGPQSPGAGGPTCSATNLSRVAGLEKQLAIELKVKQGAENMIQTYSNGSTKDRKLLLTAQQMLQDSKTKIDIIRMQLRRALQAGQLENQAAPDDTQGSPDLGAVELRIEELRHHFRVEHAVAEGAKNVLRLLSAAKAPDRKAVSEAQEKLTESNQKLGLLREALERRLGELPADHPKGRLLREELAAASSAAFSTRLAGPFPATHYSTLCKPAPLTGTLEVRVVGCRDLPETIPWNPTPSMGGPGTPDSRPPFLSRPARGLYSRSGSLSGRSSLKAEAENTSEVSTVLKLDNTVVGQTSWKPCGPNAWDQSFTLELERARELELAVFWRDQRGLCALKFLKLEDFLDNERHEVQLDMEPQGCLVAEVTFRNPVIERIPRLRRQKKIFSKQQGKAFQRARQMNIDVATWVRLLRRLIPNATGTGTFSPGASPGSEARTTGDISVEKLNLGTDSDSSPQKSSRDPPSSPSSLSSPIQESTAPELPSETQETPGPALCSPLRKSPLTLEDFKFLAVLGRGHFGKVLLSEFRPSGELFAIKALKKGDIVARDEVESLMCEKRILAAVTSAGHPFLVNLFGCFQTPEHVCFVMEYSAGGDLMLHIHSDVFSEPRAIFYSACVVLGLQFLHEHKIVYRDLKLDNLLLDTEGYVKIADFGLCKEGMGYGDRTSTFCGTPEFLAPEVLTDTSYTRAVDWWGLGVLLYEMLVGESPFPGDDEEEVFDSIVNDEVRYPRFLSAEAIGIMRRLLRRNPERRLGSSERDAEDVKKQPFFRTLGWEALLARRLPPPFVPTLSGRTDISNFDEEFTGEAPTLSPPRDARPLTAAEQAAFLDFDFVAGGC

## CN1C[C@H](Nc2nc3cc[nH]c3c(=O)n2C)C[C@H](c2ccc3c(c2)OCCO3)C1
[1]
  ΔTm: -0.3 °C
[2]
  inhibition: inactive
[3]
  inhibition: inactive
[4]
  inhibition: inactive
[5]
  inhibition: inactive
[6]
  inhibition: inactive
[7]
  inhibition: inactive
[8]
  inhibition: inactive
[9]
  inhibition: inactive
[10]
  inhibition: inactive
[11]
  inhibition: inactive
[12]
  inhibition: inactive
[13]
  inhibition: inactive
[14]
  inhibition: inactive
[15]
  inhibition: inactive
[16]
  inhibition: inactive
[17]
  inhibition: inactive
